Experimental data as given in ChEMBL document CHEMBL5357044, “Discovery of a dual-acting inhibitor of interleukin-1β and STATs for the treatment of inflammatory bowel disease” (RSC Med Chem, 2024).
The source made the active and inactive calls. The calls are words filed in the database; no cut-off is given here.

Legend:
[1] = target: NACHT, LRR and PYD domains-containing protein 3 (Mus musculus, UniProt Q8R4B8); assay: Inhibition of NLRP3 inflammasome activation in mouse J774.A1 cells assessed as reduction in LPS-stimulated IL-1beta level pretreated for 1 hr followed by nigericin treatment for 1 hr by ELISA; format: cell-based
Procedure, shortened: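 J774A.1 cells (DMEM, 10% FBS) primed with LPS 1 μg mL−1 for 5 h, compound 1 h, then nigericin 10 μM for 1 h. Supernatant IL-1β by ELISA; IC50 from three separate determinations.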

Colon [2] = assay: Anti-colitis activity against DSS-induced ulcerative colitis mouse model assessed as increase in crypt architecture in colon tissue at 10 mg/kg/day, po for 9 days by H and E staining based analysis; format: functional, organism-based; conditions: time 9.0 day
Procedure, shortened: (§1)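 H&E-stained colon sections (×20) scored for inflammatory cell infiltration, goblet cell depletion and crypt architecture. Samples were taken on day 9 from mice given 2.5% DSS water days 1–7 and daily intragastric SASP 10 mg kg−1.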

Mus musculus [3] = assay: Anti-colitis activity against DSS-induced ulcerative colitis mouse model assessed as decrease in hemafecia at 10 mg/kg/day, po treated for 9 days; format: functional, organism-based; conditions: time 9.0 day
Procedure, shortened: (§2)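 DSS colitis: 2.5% DSS in drinking water days 1–7, water days 8–9. Salicylazosulfapyridine given daily by intragastric gavage, 10 mg kg−1. Body weight and fecal blood recorded daily; colon length measured at sacrifice on day 9.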

Mus musculus [4] = assay: Anti-colitis activity against DSS-induced ulcerative colitis mouse model assessed as increase in body weight at 10 mg/kg/day, po treated for 9 days; format: functional, organism-based; conditions: time 9.0 day; procedure, shortened: as §2
Mus musculus [5] = assay: Anti-colitis activity against DSS-induced ulcerative colitis mouse model assessed as increase in colon length at 10 mg/kg/day, po treated for 9 days; format: functional, organism-based; conditions: time 9.0 day; procedure, shortened: as §2
Colon [6] = assay: Anti-colitis activity against DSS-induced ulcerative colitis mouse model assessed as decrease in infiltration of inflammatory cells in colon tissue at 10 mg/kg/day, po for 9 days by H and E staining based analysis; format: functional, organism-based; conditions: time 9.0 day; procedure, shortened: as §1
Colon [7] = assay: Anti-colitis activity against DSS-induced ulcerative colitis mouse model assessed as increase in goblet cells in colon tissue at 10 mg/kg/day, po for 9 days by H and E staining based analysis; format: functional, organism-based; conditions: time 9.0 day; procedure, shortened: as §1

NACHT, LRR and PYD domains-containing protein 3, sequence (Q8R4B8 whole entry, the tested form may be a part): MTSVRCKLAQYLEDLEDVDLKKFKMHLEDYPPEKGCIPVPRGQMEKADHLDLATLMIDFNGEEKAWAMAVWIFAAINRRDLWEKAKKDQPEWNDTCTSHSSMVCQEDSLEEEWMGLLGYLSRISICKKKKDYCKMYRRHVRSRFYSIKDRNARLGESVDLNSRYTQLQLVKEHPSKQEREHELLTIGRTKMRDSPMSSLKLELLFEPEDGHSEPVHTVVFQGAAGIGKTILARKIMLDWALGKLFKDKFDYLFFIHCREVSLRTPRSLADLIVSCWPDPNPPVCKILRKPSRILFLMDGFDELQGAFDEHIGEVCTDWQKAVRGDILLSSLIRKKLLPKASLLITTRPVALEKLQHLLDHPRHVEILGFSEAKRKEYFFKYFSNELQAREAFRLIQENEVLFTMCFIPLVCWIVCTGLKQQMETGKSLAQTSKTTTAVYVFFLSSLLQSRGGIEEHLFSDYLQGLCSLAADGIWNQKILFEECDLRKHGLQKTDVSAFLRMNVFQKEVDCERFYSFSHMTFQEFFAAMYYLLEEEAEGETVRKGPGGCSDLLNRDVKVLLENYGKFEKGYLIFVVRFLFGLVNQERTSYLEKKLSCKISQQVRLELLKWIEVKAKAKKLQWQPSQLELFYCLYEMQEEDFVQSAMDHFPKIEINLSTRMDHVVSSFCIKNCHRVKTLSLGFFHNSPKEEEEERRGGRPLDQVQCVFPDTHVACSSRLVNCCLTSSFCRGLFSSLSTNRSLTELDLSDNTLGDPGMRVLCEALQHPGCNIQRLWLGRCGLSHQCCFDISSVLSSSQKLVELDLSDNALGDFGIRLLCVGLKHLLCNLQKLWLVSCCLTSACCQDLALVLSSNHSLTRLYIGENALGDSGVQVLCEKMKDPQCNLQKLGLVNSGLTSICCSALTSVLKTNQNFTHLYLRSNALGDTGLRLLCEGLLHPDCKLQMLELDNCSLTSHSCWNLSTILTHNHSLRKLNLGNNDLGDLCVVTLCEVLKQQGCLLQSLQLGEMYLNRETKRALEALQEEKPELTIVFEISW

SMILES | IC50 [1] | also measured
Cc1cc(/C=C/C(=O)c2ccc3c(c2)COC32CNC2)cc(C)c1O | 5.21 µM | –
Cc1cc(/C=C/C(=O)c2ccc(C(=O)NCC(=O)Nc3ccccc3)cc2)cc(C)c1O | > 50 µM | –
COc1ccc(C(=O)/C=C/c2cc(C)c(O)c(C)c2)cc1 | 14.4 µM | –
CSc1ccc(C(=O)/C=C/c2cc(C)c(O)c(C)c2)cc1 | 3.67 µM | –
CCN(CC)C(=S)SCCC(=O)Nc1ccc(C(=O)/C=C/c2cc(C)c(O)c(C)c2)cc1 | 3.8 µM | –
CCN(CC)C(=S)Sc1ccc(C(=O)/C=C/c2cc(C)c(O)c(C)c2)cc1 | 27.1 µM | –
Cc1cc(/C=C/C(=O)c2ccc(C(=O)NCC(=O)O)cc2)cc(C)c1O | > 50 µM | –
CCOC(=O)c1ccc(C(=O)/C=C/c2cc(C)c(O)c(C)c2)cc1 | 8.36 µM | –
CCN(CC)C(=O)CNC(=O)c1ccc(C(=O)/C=C/c2cc(C)c(O)c(C)c2)cc1 | 5.95 µM | –
Cc1cc(/C=C/C(=O)c2ccc(C(=O)O)cc2)cc(C)c1O | > 50 µM | –
Cc1cc(/C=C/C(=O)c2ccc(C(=O)NCC(=O)N(C)C)cc2)cc(C)c1O | 5.97 µM | –
CCNC(=O)CNC(=O)c1ccc(C(=O)/C=C/c2cc(C)c(O)c(C)c2)cc1 | 3.96 µM | –
Cc1cc(/C=C/C(=O)c2ccc(NC(=O)CCN(C)C)cc2)cc(C)c1O | 5.97 µM | –
O=C(O)c1cc(/N=N/c2ccc(S(=O)(=O)Nc3ccccn3)cc2)ccc1O | – | Activity (Colon [2]): Active; Activity (Mus musculus [3]): inactive; Activity (Mus musculus [4]): inactive; Activity (Mus musculus [5]): Active; Activity (Colon [6]): Active; Activity (Colon [7]): Active
CCOC(=O)CSc1ccc(C(=O)/C=C/c2cc(C)c(O)c(C)c2)cc1 | 4.93 µM | –

Further lines, with some results ahead:

IC50 [1] | SMILES | also measured
3.01 µM | COC(=O)C1(C(=O)Nc2ccc(C(=O)/C=C/c3cc(C)c(O)c(C)c3)cc2)CC1 | –
3.37 µM | Cc1cc(/C=C/C(=O)c2ccc(C(=O)N[C@@H](Cc3ccccc3)C(=O)O)cc2)cc(C)c1O | –
1.57 µM | CSc1ccc(C(=O)/C=C/c2cc(O)cc(O)c2)cc1 | –
1.08 µM | COC(=O)CNC(=O)c1ccc(C(=O)/C=C/c2cc(C)c(O)c(C)c2)cc1 | –
3.02 µM | CNC(=O)CNC(=O)c1ccc(C(=O)/C=C/c2cc(C)c(O)c(C)c2)cc1 | –
1.09 µM | COC(=O)[C@H](Cc1ccccc1)NC(=O)c1ccc(C(=O)/C=C/c2cc(C)c(O)c(C)c2)cc1 | –
